Results of several laboratories.
Lines come from different studies, so protocols differ.
Target: Serine/threonine-protein kinase 26 (STK26, Homo sapiens, UniProt Q9P289)

Compound	assay	setting	measurement	value
CN(C)C1CCN(CC#Cc2nn(C3CCCC3)c3nc(NCc4ccccc4)ncc23)C1 (centres unmarked)	enzyme activity, inhibitor, FRET	10 µM	inhibition	78%
N#CC1c2c([nH]c3c(Cl)c(Cl)ccc23)C(=O)NC12CCCCC2 (racemic)	thermal stability, DSF	10 µM	ΔTm	0.1 °C
CN(C(=O)c1ccccc1)c1cc(N(C)c2ccc3c(c2)CCc2ccc(C(=O)NCCN4CCOCC4)cc2C3=O)ccc1F	cell-free assay, competition with immobilised ligand	1 µM	remaining binding	78%
COc1cc(Nc2cnc(C#N)c(O[C@H](C)CN(C)C)n2)ncc1-c1cnn(C)c1	enzyme activity, inhibitor, radiometric	10 µM	remaining activity	42%
O=C1NC(=O)c2cc(Nc3ccc(F)cc3)c(Nc3ccc(F)cc3)cc21	cell-free assay	0.5 µM	remaining signal	99%
COc1cc(-c2cc(-c3ccc(N4CCNCC4)cc3)cnc2C)cc(OC)c1OC	enzyme activity, inhibitor	0.1 µM	inhibition	9%
N[C@@H]1CCN(c2nccc(-c3cnn4ncccc34)n2)C1	cell-free assay	1 µM	remaining signal	100%
Nc1nc(Nc2ccccc2)sc1C(=O)c1c(F)cccc1F	enzyme activity, inhibitor	10 µM	remaining activity	57%
Cc1sc(C(=O)NC2COC2)cc1-n1cc(NC(=O)Nc2c(F)cccc2Cl)cn1	enzyme activity, inhibitor	10 µM	remaining activity	72.4%
CS(=O)(=O)N1CCCC(NC(=O)[C@H](CCC2CCCCC2)NC(=O)c2ccc(CNc3ncnc4c3nnn4-c3ccccc3)cc2)C1 (some centres unmarked)	cell-free assay, competition with immobilised ligand	0.1 µM	remaining binding	92%
c1cnn2ncc(-c3ccnc(N4CCC45COC5)n3)c2c1	cell-free assay	1 µM	remaining signal	64%
FC(F)c1nc2ccccc2n1-c1nc(N2CCOCC2)nc(N2CCOCC2)n1	enzyme activity, inhibitor	10 µM	remaining activity	88%
Cn1c2c(Cl)c(Cl)ccc2c2cc[nH]c(=O)c21	thermal stability, DSF	10 µM	ΔTm	1.5 °C
Cn1nc(C(=O)NCc2ccc(C(=O)O)cc2)cc1-c1ccc2[nH]ccc2c1	cell-free assay, competition with immobilised ligand	0.1 µM	remaining binding	95%
CCCS(=O)(=O)Nc1ccc(F)c(C(=O)c2c[nH]c3ncc(-c4ccc(Cl)cc4)cc23)c1F	enzyme activity, inhibitor	1 µM	inhibition	< 10%
c1ccc(N2CCN(Cc3nc4ccccc4[nH]3)CC2)nc1	binding, competition with immobilised ligand	1 µM	remaining binding	100%
CC(C)(C)c1nc(-c2cccc(NS(=O)(=O)c3c(F)cccc3F)c2F)c(-c2ccnc(N)n2)s1	enzyme activity, inhibitor, radiometric	1 µM	remaining activity	103%
O=C(NC[C@@H]1[C@H]2CN(C(=O)OCc3cc(C(F)(F)F)cc(C(F)(F)F)c3)C[C@@H]12)c1ccc2[nH]nnc2c1	cell-free assay, competition with immobilised ligand	1 µM	remaining binding	76%
Cc1cnn2ncc(-c3ccnc(N(C)C)n3)c2c1	cell-free assay	1 µM	remaining signal	98%
O=C(Nc1cnc(Oc2ccc(F)cc2)nc1)N1CCc2ncccc2[C@@H]1c1ccc(F)cc1	cell-free assay, competition with immobilised ligand	1 µM	remaining binding	90%
CC(C)(O)[C@H]1CC[C@H](Nc2ccc3ncc(-c4cccc(C(F)(F)F)c4)n3n2)CC1	enzyme activity, inhibitor	1 µM	remaining activity	109%
FC(F)(F)c1ccc2c(c1)nc(-c1cccnc1)n2C1CC1	cell-free assay, competition with immobilised ligand	1 µM	remaining binding	100%
COc1cccc2c(NCc3ccccc3)nc(-n3c(N)nc4ccccc43)nc12	target engagement in cells, inhibitor, chemoproteomics	20 mM	inhibition	31.1%
